Source: PMC10872764 (Journal of controlled release : official journal of the …, 2023)
Blank lines part the entries; values can stand above or below the compound they belong to.

Experiments:
Water solubility = assay type: physicochemical
ACE2 gene expression = experiment: ACE2 mRNA in Calu-3 cells by quantitative real-time PCR; assay type: cell-based, human; details: 25 μg/mL H4, varying durations
ACE2 [1] = target: T1, ACE2 (Homo sapiens, UniProt Q9BYF1); experiment: Activity of recombinant ACE2 with Zn chelation by DTPA; assay type: biochemical; details: 25 μg/mL H4 (200 ng/mL elsewhere in the source), 25 mM DTPA, 37 °C
Procedure, shortened: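 Human recombinant ACE2 was incubated at 37 °C with or without test compound (25 μg/mL in methods; 200 ng/mL in legend). Free Zn was depleted with 25 mM DTPA. Activity was read by fluorogenic Mca-YVADAPK(Dnp)-OH cleavage (ex 330/em 405 nm) in MES/NaCl/ZnCl2/Brij-35 buffer, pH 6.5. Each dot is one treatment well; one-way ANOVA.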
Target sequence in this assay (Q9BYF1 18-805): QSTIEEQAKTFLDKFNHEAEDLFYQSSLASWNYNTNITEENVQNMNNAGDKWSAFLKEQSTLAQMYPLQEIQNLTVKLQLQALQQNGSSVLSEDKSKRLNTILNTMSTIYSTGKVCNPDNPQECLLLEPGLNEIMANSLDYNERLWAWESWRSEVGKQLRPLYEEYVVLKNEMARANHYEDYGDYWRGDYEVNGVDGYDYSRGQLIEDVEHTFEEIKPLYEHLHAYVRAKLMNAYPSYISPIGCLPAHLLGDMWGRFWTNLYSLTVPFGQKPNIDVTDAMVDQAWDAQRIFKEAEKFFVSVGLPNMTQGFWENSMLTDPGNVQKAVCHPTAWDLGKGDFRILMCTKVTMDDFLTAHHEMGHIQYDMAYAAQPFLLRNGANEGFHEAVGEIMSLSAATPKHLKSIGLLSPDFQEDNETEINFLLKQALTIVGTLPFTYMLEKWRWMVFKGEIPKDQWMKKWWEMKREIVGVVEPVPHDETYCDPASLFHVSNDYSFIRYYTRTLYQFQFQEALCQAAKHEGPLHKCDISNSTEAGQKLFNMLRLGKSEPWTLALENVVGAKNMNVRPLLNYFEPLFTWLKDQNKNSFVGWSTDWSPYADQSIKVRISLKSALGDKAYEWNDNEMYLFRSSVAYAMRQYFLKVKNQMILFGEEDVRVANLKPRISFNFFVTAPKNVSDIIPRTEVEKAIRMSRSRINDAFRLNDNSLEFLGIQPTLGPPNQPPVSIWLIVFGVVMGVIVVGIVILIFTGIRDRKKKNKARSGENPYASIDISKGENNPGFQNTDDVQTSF

[2] = tested on: P. aeruginosa induced bacterial pneumonia; experiment: P. aeruginosa induced bacterial pneumonia model, wild-type mice; assay type: in vivo, mouse; details: wild-type mice infected with P. aeruginosa; treatment 18 h after inoculation
Procedure, shortened: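 In wild-type C57BL/6 mice, P. aeruginosa was instilled intratracheally via tracheal intubation. Test compound (10 mg/kg) was given by nasal instillation 18 h after inoculation, and lungs were collected 30 h later (48 h post-infection). Lung sections were H&E-stained; n = 5 per group; one-way ANOVA with multiple comparisons.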

[3] = tested on: P. aeruginosa induced bacterial pneumonia; experiment: P. aeruginosa induced bacterial pneumonia model, global ACE2 knockout; assay type: in vivo, mouse; details: Ace2-/- mice infected with P. aeruginosa, H4 treatment, n = 3
Procedure, shortened: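 Ace2−/− mice were given P. aeruginosa by intratracheal instillation via tracheal intubation, with test compound 18 h after inoculation and samples taken 30 h later; n = 3 per group. Endpoints: body weight at sacrifice, lung H&E, lung IFNγ, MPO immunofluorescence, and BAL flow cytometry (Fc block 20 min at 4 °C, viability dye, CD45+CD11b+Ly6G+ live cells).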

ACE2 [4] = target: T1, ACE2; experiment: ACE2 activity in culture medium of Calu-3 cells; assay type: cell-based
Target sequence in this assay (Q9BYF1 18-708 limits assumed): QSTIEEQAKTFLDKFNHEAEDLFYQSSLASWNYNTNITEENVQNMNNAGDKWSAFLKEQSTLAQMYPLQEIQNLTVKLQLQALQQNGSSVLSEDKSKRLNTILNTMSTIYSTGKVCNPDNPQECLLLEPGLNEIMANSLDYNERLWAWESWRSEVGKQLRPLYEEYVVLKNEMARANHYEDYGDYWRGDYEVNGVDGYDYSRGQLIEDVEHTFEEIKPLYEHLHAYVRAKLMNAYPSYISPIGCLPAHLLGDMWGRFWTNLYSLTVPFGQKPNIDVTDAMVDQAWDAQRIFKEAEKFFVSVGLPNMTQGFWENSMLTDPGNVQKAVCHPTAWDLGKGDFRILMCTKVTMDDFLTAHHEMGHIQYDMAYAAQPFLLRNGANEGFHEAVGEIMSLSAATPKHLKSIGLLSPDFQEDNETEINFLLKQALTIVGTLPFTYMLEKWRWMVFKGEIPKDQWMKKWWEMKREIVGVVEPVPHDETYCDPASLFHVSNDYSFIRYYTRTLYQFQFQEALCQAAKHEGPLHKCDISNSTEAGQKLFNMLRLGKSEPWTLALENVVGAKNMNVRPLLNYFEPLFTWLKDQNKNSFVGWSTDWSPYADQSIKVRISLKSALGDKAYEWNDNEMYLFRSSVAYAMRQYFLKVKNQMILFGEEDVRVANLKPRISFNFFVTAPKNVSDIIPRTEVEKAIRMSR

[5] = cited from earlier work
mouse lungs = experiment: In vivo cytotoxicity; details: mice, 2.5 mg/mL, 30 μl/mouse, nasal inhalation
Procedure, shortened: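 Wild-type C57/Bl6 mice received 30 μl of a 2.5 mg/ml solution of self-assembled prodrug, or saline, by nasal inhalation. Lungs were collected 48 h later per methods (18 h per results). Tissue went to histopathology, apoptotic cell counts, immunofluorescence, and ELISA/qRT-PCR for proinflammatory cytokines. At least three mice per group; experiments repeated twice.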

dissolution in water (Water solubility; water, 25 °C, no method or source printed): 0.5 mg/mL | plateau of ACE2 activity enhancement (ACE2 [4]): around 50 μg/mL | concentration range in which ACE2 activity is notably augmented (ACE2 [4]; 0–500 μg/ml, 18 h, 37 °C, culture medium): 5 to 50 µg/mL | mid-effective concentration for enhancing ACE2 activity (ACE2 [4]; dose-dependent): 10 to 30 µg/mL
Compound: C[C@]12CC[C@@H]3c4ccc(O)cc4CC[C@H]3[C@@H]1C[C@@H](O)[C@@H]2O [H4]
ACE2 mRNA levels (ACE2 gene expression): did not induce ACE2 gene expression | ACE2 activity of recombinant ACE2 (ACE2 [1]): restore the ACE2 activity that had been inhibited by DTPA | lung histopathology (H&E) [2]: alleviated histopathology | body weight recovery [3]: no discernible effects | lung histopathology (H&E) [3]: no discernible effects | neutrophil infiltration into the lungs (BAL flow cytometry, MPO staining) [3]: did not diminish neutrophil infiltration | production of MIP-2 [3]: nor did it decrease the production of MIP-2 | proinflammatory cytokine IFNγ in lung tissue [3]: no discernible effects

Compound: CC(=O)NCC(=O)O.CC(=O)NCC(=O)O.N=C(N)c1ccc(N=NNc2ccc(C(=N)N)cc2)cc1 [DIZE, diminazene aceturate]
toxicity [5]: high toxicity

ACE2 activity of recombinant ACE2 (ACE2 [1]): substantially diminishes ACE2 activity
Compound: O=C(O)CN(CCN(CC(=O)O)CC(=O)O)CCN(CC(=O)O)CC(=O)O [DTPA, diethylenetriaminepentaacetic acid]

Compound: Cc1ccc(S(=O)(=O)Oc2ccc3oc4c(CO)ccc(NCCN(C)C)c4c(=O)c3c2)cc1 [XNT, xanthenone]
toxicity [5]: high toxicity

Compound: H4-Succinic Acid-Val-Val-Glu-Glu-NH2 [H4 prodrug]
solubility in water compared with H4 (Water solubility; photographs of aqueous solutions at 1 mg/mL (Fig. 4B)): improved solubility in water | lung histopathology (H&E) [2]: enhanced histology | toxicity in the lungs (mouse lungs): non-detectable toxicity | pro-inflammatory cytokine levels in lung tissues (mouse lungs; ELISA and qRT-PCR): no surge in pro-inflammatory cytokine levels
